These results are taken from BindingDB's records for doi:10.1021/jm00074a030 (Wellcome Research Laboratories, 1993).

Thymidylate synthase, sequence (P04818 whole entry): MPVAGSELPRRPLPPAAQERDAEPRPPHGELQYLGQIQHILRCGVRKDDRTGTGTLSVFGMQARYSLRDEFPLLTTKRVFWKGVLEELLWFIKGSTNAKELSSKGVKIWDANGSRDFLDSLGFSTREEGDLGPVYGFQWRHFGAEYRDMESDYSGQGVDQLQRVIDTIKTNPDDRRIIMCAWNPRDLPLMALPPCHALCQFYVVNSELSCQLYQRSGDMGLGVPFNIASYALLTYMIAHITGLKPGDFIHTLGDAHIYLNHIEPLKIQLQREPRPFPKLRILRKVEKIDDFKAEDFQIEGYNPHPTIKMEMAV

This assay concerns the target Thymidylate synthase (Homo sapiens, UniProt P04818). In words: Inhibition of purified human thymidylate synthase (TS) isolated from an Escherichia coli harboring a plasmid with thy A gene cloned from SV40 transformed human fibroblast cells. In a few lines:
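Purified recombinant human TS, expressed in E. coli from a thyA gene cloned from SV40-transformed human fibroblasts. Inhibition was measured by a modified tritium-release assay. Ki was estimated by treating compounds as tight-binding noncompetitive inhibitors.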
What is called Ki is a dissociation constant, usually derived from enzyme kinetics or from competition with a known ligand. Lower therefore signals tighter binding. `Nc1nc(O)c2c(ccc3ccc(Br)cc32)n1` gave a Ki of 20 nM.

Consider `Nc1nc2ccc3cc(S(=O)(=O)Nc4ccc(C(=O)N[C@@H](CCC(=O)O)C(=O)O)cc4)c(Br)cc3c2c(=O)[nH]1`, for which the Ki is 16400 nM. Under `Nc1nc(O)c2c(ccc3ccc(NS(=O)(=O)c4ccc(C(=O)N[C@@H](CCC(=O)O)C(=O)O)cc4)cc32)n1` stands 100 nM.
